In ChEMBL document CHEMBL1142436, “Design and synthesis of 4-substituted indolo[3,2-e][1,2,3]triazolo[1,5-a]pyrimidine derivatives with antitumor activity” (2008):
One block for each compound: values may come before it.

Key:
Type in all cases: functional
SF-268 [1] = assay: Growth inhibition of human SF268 cells after 48 hrs; conditions: SF-268, 48 h
In short: (§1)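 NCI ~60-line screen. Cells were grown in RPMI 1640 with 5% FBS and 2 mM L-glutamine and plated at 5000–40000 cells/well. After a 24 h preincubation, five drug concentrations from DMSO stocks were added for 48 h at 37 °C. Cells were TCA-fixed, stained with SRB and read at 515 nm. GI50 was taken from time-zero and control absorbances and reported as pGI50.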

SF-539 = assay: Growth inhibition of human SF539 cells after 48 hrs; conditions: SF-539, 48 h; in short: as §1
SN12C = assay: Growth inhibition of human SN12C cells after 48 hrs
In short: (§2)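 NCI 60-line screen: cells in RPMI 1640 with 5% FBS and 2 mM L-glutamine, plated at 5000–40000 cells/well, grown 24 h (37 °C, 5% CO₂), then exposed to five 10-fold or ½-log dilutions (DMSO stock) for 48 h. Fixed with TCA (final 10% for adherent cells, 16% for suspension cells), then SRB stained with absorbance at 515 nm. GI50 from percentage growth relative to time-zero and control wells.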

SNB-75 = assay: Growth inhibition of human SNB75 cells after 48 hrs; conditions: SNB-75, 48 h; in short: as §2
T47D = assay: Growth inhibition of human T47D cells after 48 hrs; in short: as §2
UACC-257 = assay: Growth inhibition of human UACC257 cells after 48 hrs; conditions: UACC-257, 48 h; in short: as §2
Malme-3M = assay: Growth inhibition of human MALME3M cells after 48 hrs; in short: as §1
OVCAR-4 = assay: Growth inhibition of human OVCAR4 cells after 48 hrs; conditions: OVCAR-4, 48 h; in short: as §1
CAKI-1 = assay: Growth inhibition of human CAKI1 cells after 48 hrs; conditions: CAKI-1, 48 h; in short: as §1
HOP-62 = assay: Growth inhibition of human HOP62 cells after 48 hrs; conditions: HOP-62, 48 h; in short: as §1
SNB-19 = assay: Growth inhibition of human SNB19 cells after 48 hrs; conditions: SNB-19, 48 h; in short: as §2
HT-29 = assay: Growth inhibition of human HT29 cells after 48 hrs; conditions: HT-29, 48 h; in short: as §1
ACHN = assay: Growth inhibition of human ACHN cells after 48 hrs; in short: as §1
UACC-62 = assay: Growth inhibition of human UACC62 cells after 48 hrs; conditions: UACC-62, 48 h; in short: as §2
NCI-H23 = assay: Growth inhibition of human NCI-H23 cells after 48 hrs; conditions: Homo sapiens, NCI-H23, 48 h; in short: as §1
786-0 = assay: Growth inhibition of human 786-0 cells after 48 hrs; conditions: 786-0, 48 h; in short: as §1
SK-MEL-28 = assay: Growth inhibition of human SK-MEL28 cells after 48 hrs; conditions: SK-MEL-28, 48 h; in short: as §1
UO-31 = assay: Growth inhibition of human UO31 cells after 48 hrs; conditions: UO-31, 48 h; in short: as §2
CCRF-CEM = assay: Growth inhibition of human CCRF-CEM cells after 48 hrs; in short: as §1
MDA-MB-435 = assay: Growth inhibition of human MDA-MB435 cells after 48 hrs; conditions: MDA-MB-435, 48 h; in short: as §1
HL-60 = assay: Growth inhibition of human HL60 cells after 48 hrs; conditions: HL-60, 48 h; in short: as §1
HCT-116 = assay: Growth inhibition of human HCT116 cells after 48 hrs; conditions: HCT-116, 48 h; in short: as §1
U-251 = assay: Growth inhibition of human U251 cells after 48 hrs; conditions: U-251, 48 h; in short: as §2
HOP-92 = assay: Growth inhibition of human HOP92 cells after 48 hrs; conditions: HOP-92, 48 h; in short: as §1
OVCAR-5 = assay: Growth inhibition of human OVCAR5 cells after 48 hrs; conditions: OVCAR-5, 48 h; in short: as §1
[2] = Growth inhibition of human HS578T cells after 48 hrs; conditions: Hs-578T; in short: as §1
SW-620 = assay: Growth inhibition of human SW620 cells after 48 hrs; conditions: SW-620, 48 h; in short: as §2
NCI-H522 = assay: Growth inhibition of human NCI-H522 cells after 48 hrs; conditions: NCI-H522, 48 h; in short: as §1
K562 = assay: Growth inhibition of human K562 cells after 48 hrs; conditions: K562, 48 h; in short: as §1
SF-295 = assay: Growth inhibition of human SF295 cells after 48 hrs; conditions: SF-295, 48 h; in short: as §1
HCC 2998 = assay: Growth inhibition of human HCC2998 cells after 48 hrs; conditions: HCC 2998, 48 h; in short: as §1
EKVX = assay: Growth inhibition of human EKVX cells after 48 hrs; in short: as §1
A498 = assay: Growth inhibition of human A498 cells after 48 hrs; conditions: A498, 48 h; in short: as §1
SK-OV-3 = assay: Growth inhibition of human SKOV3 cells after 48 hrs; conditions: SK-OV-3, 48 h; in short: as §2
NCI-H460 [3] = assay: Growth inhibition of human NCI-H460 cells after 48 hrs; conditions: NCI-H460, 48 h; in short: as §1
A549 = assay: Growth inhibition of human A549 cells after 48 hrs; conditions: A549, 48 h; in short: as §1
SK-MEL-2 = assay: Growth inhibition of human SK-MEL2 cells after 48 hrs; conditions: SK-MEL-2, 48 h; in short: as §1
M14 = assay: Growth inhibition of human M14 cells after 48 hrs; conditions: M14, 48 h; in short: as §1
NCI-H322M = assay: Growth inhibition of human NCI-H322M cells after 48 hrs; in short: as §1
TK-10 = assay: Growth inhibition of human TK10 cells after 48 hrs; conditions: TK-10, 48 h; in short: as §2
OVCAR-8 = assay: Growth inhibition of human OVCAR8 cells after 48 hrs; conditions: OVCAR-8, 48 h; in short: as §1
RXF 393 = assay: Growth inhibition of human RXF393 cells after 48 hrs; conditions: RXF 393, 48 h; in short: as §1
RPMI-8226 = assay: Growth inhibition of human RPMI8226 cells after 48 hrs; conditions: RPMI-8226, 48 h; in short: as §1
MCF7 [4] = assay: Growth inhibition of human MCF7 cells after 48 hrs; conditions: MCF7, 48 h; in short: as §1
HCT-15 = assay: Growth inhibition of human HCT15 cells after 48 hrs; conditions: HCT-15, 48 h; in short: as §1
NCI/ADR-RES = assay: Growth inhibition of human NCI/ADR-RES cells after 48 hrs; in short: as §1
KM12 = assay: Growth inhibition of human KM12 cells after 48 hrs; conditions: KM12, 48 h; in short: as §1
OVCAR-3 = assay: Growth inhibition of human OVCAR-3 cells after 48 hrs; conditions: OVCAR-3, 48 h; in short: as §1
DU-145 = assay: Growth inhibition of human DU145 cells after 48 hrs; conditions: DU-145, 48 h; in short: as §1
NCI-H226 = assay: Growth inhibition of human NCI-H226 cells after 48 hrs; conditions: NCI-H226, 48 h; in short: as §1
SK-MEL-5 = assay: Growth inhibition of human SK-MEL5 cells after 48 hrs; conditions: SK-MEL-5, 48 h; in short: as §1
BT-549 = assay: Growth inhibition of human BT549 cells after 48 hrs; conditions: BT-549, 48 h; in short: as §1
SR = assay: Growth inhibition of human SR cells after 48 hrs; in short: as §2
MDA-MB-231 = assay: Growth inhibition of human MDA-MB-231 cells after 48 hrs; conditions: MDA-MB-231, 48 h; in short: as §1
LOX IMVI = assay: Growth inhibition of human LOXIMVI cells after 48 hrs; in short: as §1
COLO 205 = assay: Growth inhibition of human COLO205 cells after 48 hrs; conditions: COLO 205, 48 h; in short: as §1
MOLT-4 = assay: Growth inhibition of human MOLT4 cells after 48 hrs; conditions: MOLT-4, 48 h; in short: as §1
PC-3 = assay: Growth inhibition of human PC3 cells after 48 hrs; conditions: PC-3, 48 h; in short: as §1
IGROV-1 = assay: Growth inhibition of human IGROV1 cells after 48 hrs; conditions: IGROV-1, 48 h; in short: as §1
NCI-H460 [5] = assay: Antitumor activity against human NCI-H460 cells at 0.1 mM after 48 hrs
In short: (§3)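 Prescreen run under the NCI Developmental Therapeutic Program. Agents were tested at a single concentration of 10^-4 M against a three-line panel (MCF7, NCI-H460, SF-268).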

MCF7 [6] = assay: Antitumor activity against human MCF7 cells at 0.1 mM after 48 hrs; in short: as §3
SF-268 [7] = assay: Antitumor activity against human SF268 cells at 0.1 mM after 48 hrs; in short: as §3

GI50 (T47D): 56.2 µM
GI50 (OVCAR-4): 38 µM
GI50 (HT-29): > 100 µM
GI50 (ACHN): > 100 µM
GI50 (NCI-H23): > 100 µM
GI50 (786-0): > 100 µM
GI50 (SK-MEL-28): > 100 µM
GI50 (CCRF-CEM): > 100 µM
GI50 (MDA-MB-435): > 100 µM
GI50 (HL-60): > 100 µM
GI50 (HCT-116): 91.2 µM
GI50 (U-251): > 100 µM
GI50 (OVCAR-5): > 100 µM
GI50 (SW-620): > 100 µM
GI50 (NCI-H522): 69.2 µM
GI50 (K562): > 100 µM
GI50 (HCC 2998): > 100 µM
GI50 (SK-OV-3): > 100 µM
GI50 (NCI-H460 [3]): > 100 µM
GI50 (A549): > 100 µM
GI50 (SK-MEL-2): > 100 µM
GI50 (NCI-H322M): > 100 µM
GI50 (OVCAR-8): > 100 µM
GI50 (RPMI-8226): > 100 µM
GI50 (MCF7 [4]): 64.6 µM
GI50 (HCT-15): > 100 µM
GI50 (OVCAR-3): > 100 µM
GI50 (DU-145): > 100 µM
GI50 (NCI-H226): > 100 µM
GI50 (SK-MEL-5): > 100 µM
GI50 (BT-549): 72.4 µM
GI50 (MDA-MB-231): 72.4 µM
GI50 (COLO 205): > 100 µM
GI50 (MOLT-4): > 100 µM
GI50 (PC-3): > 100 µM
Compound: Cn1c2ccccc2c2c(=O)n(CCCC(=O)N(C(=O)NC3CCCCC3)C3CCCCC3)c3c(-c4ccccc4)nnn3c21
GI50 (SF-268 [1]): 97.7 µM
GI50 (SF-539): 38 µM
GI50 (SN12C): > 100 µM
GI50 (SNB-75): 44.7 µM
GI50 (UACC-257): > 100 µM
GI50 (Malme-3M): > 100 µM
GI50 (CAKI-1): > 100 µM
GI50 (HOP-62): > 100 µM
GI50 (SNB-19): > 100 µM
GI50 (UACC-62): > 100 µM
GI50 (UO-31): > 100 µM
GI50 (HOP-92): > 100 µM
GI50 [2]: > 100 µM
GI50 (SF-295): 79.4 µM
GI50 (EKVX): > 100 µM
GI50 (A498): 66.1 µM
GI50 (M14): > 100 µM
GI50 (TK-10): > 100 µM
GI50 (RXF 393): 63.1 µM
GI50 (NCI/ADR-RES): 95.5 µM
GI50 (KM12): > 100 µM
GI50 (SR): > 100 µM
GI50 (LOX IMVI): > 100 µM
GI50 (IGROV-1): 15.5 µM

Compound: CCOC(=O)CCCn1c(=O)c2c3ccccc3n(C)c2n2nnc(-c3ccccc3)c12
Activity (NCI-H460 [5]): 95%
Activity (MCF7 [6]): 114%
Activity (SF-268 [7]): 110%
